Assay [1] deals with T1, Hormone-sensitive lipase (Rattus norvegicus) (UniProt P15304).
T1 sequence (whole entry): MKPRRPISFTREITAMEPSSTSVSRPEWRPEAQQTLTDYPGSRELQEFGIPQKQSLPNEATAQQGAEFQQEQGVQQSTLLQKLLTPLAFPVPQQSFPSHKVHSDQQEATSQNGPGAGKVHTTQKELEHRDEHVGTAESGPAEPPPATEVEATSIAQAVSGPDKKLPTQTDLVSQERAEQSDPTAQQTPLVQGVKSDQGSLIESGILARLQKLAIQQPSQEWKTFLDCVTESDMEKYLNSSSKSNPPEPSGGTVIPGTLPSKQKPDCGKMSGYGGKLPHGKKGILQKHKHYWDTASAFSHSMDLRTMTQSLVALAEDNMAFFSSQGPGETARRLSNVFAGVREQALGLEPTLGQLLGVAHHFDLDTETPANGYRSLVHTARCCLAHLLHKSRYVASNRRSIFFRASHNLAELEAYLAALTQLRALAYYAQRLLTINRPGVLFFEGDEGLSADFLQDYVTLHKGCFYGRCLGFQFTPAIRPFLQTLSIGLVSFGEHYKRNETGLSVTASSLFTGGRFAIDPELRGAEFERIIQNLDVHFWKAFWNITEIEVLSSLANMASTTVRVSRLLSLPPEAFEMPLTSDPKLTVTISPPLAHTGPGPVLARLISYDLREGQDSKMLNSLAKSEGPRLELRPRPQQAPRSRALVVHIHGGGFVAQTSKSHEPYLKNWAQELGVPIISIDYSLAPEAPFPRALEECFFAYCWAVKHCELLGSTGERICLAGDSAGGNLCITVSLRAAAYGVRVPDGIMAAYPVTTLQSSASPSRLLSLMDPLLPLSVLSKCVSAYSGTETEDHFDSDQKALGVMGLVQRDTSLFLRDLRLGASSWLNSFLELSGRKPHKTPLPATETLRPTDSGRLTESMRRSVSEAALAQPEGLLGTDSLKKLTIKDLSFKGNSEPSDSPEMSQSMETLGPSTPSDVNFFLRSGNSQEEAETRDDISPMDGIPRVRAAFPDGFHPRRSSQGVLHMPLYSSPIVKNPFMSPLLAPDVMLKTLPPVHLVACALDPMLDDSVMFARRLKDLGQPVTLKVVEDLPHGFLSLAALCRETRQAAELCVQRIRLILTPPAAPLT
Description: Inhibition of HSL in Wistar rat isolated fat cells at 10 uM by spectrophotometric assay. In a few lines:
(§1)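 HSL extract from male Wistar rat epididymal fat cells (collagenase-isolated, homogenized in Tris-HCl pH 7.0/sucrose, ether-extracted supernatant). Enzyme preincubated with compound 30 min at 37 °C, then p-nitrophenyl butyrate added at 10 µM in phosphate buffer pH 7.25 with dithioerythritol; DMSO ≤1.0%. A400 read at 1, 3, 6 min at 37 °C; residual activity versus no-compound control; mean of ≥3 measurements.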

Another assay concerns the target T2, Hormone-sensitive lipase (Rattus norvegicus, UniProt P15304).
T2 sequence (P15304 whole entry): T1 sequence (whole entry)
Description: Inhibition of HSL in Wistar rat isolated fat cells by spectrophotometric assay.

For assay [2], the target named is T1, Hormone-sensitive lipase (Rattus norvegicus). As to the kind of experiment: Inhibition of HSL in Wistar rat isolated fat cells at 1 uM by spectrophotometric assay. In a few lines: as §1

These results are taken from ChEMBL document CHEMBL1140143, “Combining ligand-based pharmacophore modeling, quantitative structure-activity relationship analysis and in silico screening for the discovery of new potent hormone sensitive lipase inhibitors” (J Med Chem, 2008).

pIC50: −log10 of the molar value. Some results are limits rather than exact numbers.

In general, inhibition refers to the relative decrease from the control value, in per cent. Low values mean a weak effect, high ones a strong effect. As to `O=S(=O)(Oc1ccc(Cl)cc1)c1ccc(Cl)cc1`, the inhibition in assay [1] was 26%.

The pIC50 is the negative decadic logarithm of the IC50, by convention in mol/L. Higher therefore signals a small IC50. Take `CCSCc1ccccc1OC(=O)NC` [ETHIOFENCARB]: in assay [1], the inhibition amounted to 52%. At Hormone-sensitive lipase, this compound gave a pIC50 of 6.43. Consider `CC(C)[C@H](C(=O)O[C@H](C#N)c1cccc(Oc2ccccc2)c1)c1ccc(Cl)cc1`, for which the inhibition in assay [2] is 33%. In assay [1], `O=C(OCc1ccccc1)c1ccccc1` [BENZYL BENZOATE] came in with an inhibition of 66%. This compound also showed a pIC50 against Hormone-sensitive lipase of 5.96. In assay [2], `O=C(/C=C/c1ccccc1)OCCc1ccccc1` returned an inhibition of 12%. Regarding `COC(=O)Cc1nc2ccc(OC)cc2nc1O`, the inhibition in assay [1] worked out at 15%.

For `COc1cc(CNC(=O)CCCC/C=C/C(C)C)ccc1O`, in assay [1], the inhibition amounted to 33%.

On to `Cc1ccc(-c2nc(SCc3ccccc3)nc(O)c2CCO)cc1`, for which the inhibition in assay [2] was 45%.

In turn, `COc1ccc(Cc2ccc3nc(O)cc(C)c3c2)cc1S(=O)(=O)O` yielded an inhibition in assay [1] of 24%. For `CC(C)=NNc1ccnc(SCc2ccccc2)n1`, in assay [1], the inhibition was found to be 2%. In assay [2], `CCOc1ccc([Si](C)(C)CCCc2ccc(F)c(Oc3ccccc3)c2)cc1` registered an inhibition of 6%. Same read-out and setting: as for `O=C(COC(=O)c1ccccc1)c1ccccc1`, the figure is 9%. Consider `COC(=O)c1nnn(CCc2c[nH]c3ccccc23)c1C(=O)OC`, for which the inhibition in assay [1] amounted to 52%. Further, the pIC50 on Hormone-sensitive lipase was 5.30. `COc1ccc2cc([C@H](C)C(=O)O)ccc2c1` showed an inhibition in assay [1] of 64%. On the same count and under the same terms, as for `COC(=O)c1ccc(C)c(NS(=O)(=O)c2ccc3c(c2)c(=O)sn3C)c1`, the figure is 24%. With `COc1ccc(C(=O)c2ccccc2)c(O)c1` [OXYBENZONE], the inhibition in assay [1] is 44%. Besides, the pIC50 on Hormone-sensitive lipase is 5.49.

Compound `CC(=O)Oc1cc(OCCCc2ccc(F)cc2)cc2c1-c1ccccc1CC2` returned an inhibition in assay [2] of 24%. The compound `CCOC(=O)c1nc2ccccc2nc1NCc1ccc(OC)cc1` displayed an inhibition in assay [2] of 27%. Same read-out and setting: in the case of `Cc1ccc(S(=O)(=O)Nc2cccc3cc(Cl)ccc23)cc1` it was 15%.

`O=C(/C(=N/c1ccccc1)NO)c1ccccc1` yielded an inhibition in assay [1] of 23%.

With `COC(=O)C1Oc2ccc(Cl)cc2C1=O` (stereo not given), the inhibition in assay [1] is 3%.

With `COC1=CC(=O)OC(C)(c2ccccc2)C1` (stereo not given), the inhibition in assay [1] was determined as 24%. As for `COc1cccc(CSC(C(=O)O)c2ccccc2)c1` (stereo not given), the inhibition in assay [2] was determined as 67%. Besides, on Hormone-sensitive lipase, the pIC50 is 6.29. `O=C(CC(=O)c1ccccc1)c1ccccc1` displayed an inhibition in assay [1] of 28%. `O=c1c(O)c(-c2ccccc2)oc2ccccc12` came in with an inhibition in assay [2] of 23%.

In assay [1], `COc1ccc(C(O)c2cc3ccccc3n2S(=O)(=O)c2ccccc2)cc1` (stereo not given) gave an inhibition of 29%.

In the case of `CC(C)C(C(=O)OC(C#N)c1cccc(Oc2ccccc2)c1)c1ccc(Cl)cc1` (stereo not given), the inhibition in assay [2] was 37%. Regarding `CSc1nc(-c2ccc(C)cc2)nn1C(=O)N1CCOCC1`, the pIC50 against Hormone-sensitive lipase is 7.15. In assay [2], `CCCCOc1ccc(Oc2ccc(C(F)(F)F)cc2[N+](=O)[O-])cc1` displayed an inhibition of 64%. The pIC50 against Hormone-sensitive lipase was 6.68. At Hormone-sensitive lipase, `CSc1nc(-c2ccc(OC(F)(F)F)cc2)nn1C(=O)N(C)c1ccccc1` showed a pIC50 of 8.36. On Hormone-sensitive lipase, `COCCc1c(C)n(C(=O)N2CCC(c3cccc(C)c3)CC2)oc1=O` gave a negative-log IC50 (pIC50) of 7.64. This pIC50 lies 0.72 log units lower than the previous one.

For the compound `Cc1c(C2CCCC2)c(=O)on1C(=O)N1CCCCC1`, the pIC50 against Hormone-sensitive lipase is 8.22. This pIC50 is 0.58 log units higher than that of the compound before.

Regarding `O=C(N1CCCCC1)n1nc(-c2ccc(Cl)cc2)nc1SC1CCCCC1`, at Hormone-sensitive lipase, the pIC50 is 6.05.

`Cc1c(C)n(C(=O)N2CCCCC2)oc1=O`: the pIC50 against Hormone-sensitive lipase is 7.89. Still for that read-out and setting: as for `CCSc1nc(-c2ccc(Cl)cc2)nn1C(=O)N(C)C`, the figure is 8.43; as for `Cc1c(C(C)C)c(=O)on1C(=O)N(C)CCC#N`, under 6.00. At Hormone-sensitive lipase, `CSc1nc(-c2ccc(C)cc2)nn1C(=O)N(C)c1ccccc1` had a pIC50 of 8.75. Take `Cc1c(C(C)C)c(=O)on1C(=O)N(C)CC(N)=O`: the negative-log IC50 (pIC50) against Hormone-sensitive lipase was under 6.00. In turn, `CCC(CCC#N)C(=O)c1ccc(C)o1` (stereo not given) gave an inhibition in assay [1] of 14%. Turning to `Cc1c(Cc2cc3ccccc3n2C)c(=O)on1C(=O)N1CCCCC1`, the pIC50 at Hormone-sensitive lipase is 7.77. In assay [2], `CC1(C)C(C(=O)OC(C#N)c2cccc(Oc3ccccc3)c2)C1(C)C` (stereo not given) showed an inhibition of 35%. The compound `O=C(NC(Cc1ccccc1)C(=O)O)C(=O)c1c[nH]c2ccc(Cl)cc12` (stereo not given) returned an inhibition in assay [1] of 26%.

Consider `CCCCc1c(C)n(C(=O)N2CCC(C)CC2)oc1=O`, for which the pIC50 against Hormone-sensitive lipase was 9.00. Still for that read-out and setting: in the case of `Cc1nnc(C2CCN(C(=O)n3oc(=O)c(C(C)C)c3C)CC2)o1` it was under 6.00. As to `Cc1ncc(COCc2ccccc2)c(CO)c1OCc1ccccc1`, the inhibition in assay [1] amounted to 31%. The compound `Cc1c(C(C)C)c(=O)on1C(=O)N(C)Cc1ccccc1` had a pIC50 against Hormone-sensitive lipase of 8.30.

In turn, `COCCc1c(C)n(C(=O)N2CCC(c3cccc(F)c3)CC2)oc1=O` gave a pIC50 at Hormone-sensitive lipase of 7.70.

On to `Cc1c(C(C)C)c(=O)on1C(=O)N1CCCc2ccccc21`, for which the pIC50 at Hormone-sensitive lipase is 7.22. This pIC50 is 0.48 log units lower than that of the compound before. The same measure, in the same setting: as for `Cc1c(C(C)C)c(=O)on1C(=O)N(C)Cc1cccc(F)c1`, the figure is 8.30. For the compound `Cc1c(C2CCCCC2)c(=O)on1C(=O)N1CCC(C)CC1`, on Hormone-sensitive lipase, the negative logarithm of the IC50 (pIC50) is 8.40. With `CCOC(=O)c1c(C)c2c(n1C)CC/C(=C\N1CCCCC1)C2=O`, the inhibition in assay [1] was determined as 10%.

On to `CSc1nc(-c2ccc(Cl)cc2)nn1C(=O)N(C)c1ccccc1`, for which, on Hormone-sensitive lipase, the pIC50 was 8.55.

`Cc1c(C(C)C)c(=O)on1C(=O)N1CCCC(CO)C1` (stereo not given) gave a pIC50 at Hormone-sensitive lipase of 6.74. Against the preceding compound, the pIC50 is 1.81 log units lower. In turn, `COC(=O)c1cc(Oc2ccc(Cl)cc2Cl)ccc1[N+](=O)[O-]` [BIFENOX] gave an inhibition in assay [2] of 60%. The pIC50 against Hormone-sensitive lipase was 6.37. Compound `COCCc1c(C)n(C(=O)N2CCCCC2)oc1=O` gave a pIC50 against Hormone-sensitive lipase of 8.00.

As to `Cc1c(C(C)C)c(=O)on1C(=O)N1CCN(c2ccccc2)CC1`, at Hormone-sensitive lipase, the pIC50 is 8.22. This pIC50 is 0.22 log units higher than that of the compound before. As for `COC1=CC(=O)OC(c2ccco2)C1` (stereo not given), in assay [1], the inhibition was determined as 12%.

In turn, `Cc1c(C(C)C)c(=O)on1C(=O)N(C)Cc1ccccc1F` gave a pIC50 at Hormone-sensitive lipase of 8.40. For `COc1ccc(Br)c(C(=O)O)c1OS(=O)(=O)c1ccc(C)cc1`, in assay [1], the inhibition stood at 30%. `O=C(N1CCOCC1)n1nc(-c2ccc(Cl)cc2)nc1SCC(F)(F)F`: the pIC50 against Hormone-sensitive lipase was 6.80.

For `CSc1nc(/C=C/c2ccccc2)nn1C(=O)N(C)C`, the pIC50 against Hormone-sensitive lipase was 6.05. The same measure, in the same setting: in the case of `Cc1c(C2CCSCC2)c(=O)on1C(=O)N1CCC(C)CC1` it was 8.22. Turning to `O=C(O)/C(=N\OCc1ccccc1)c1ccccc1`, in assay [2], the inhibition came to 21%.
